ChEMBL document CHEMBL4020768 (Bioorg Med Chem Lett, 2017)

How the values were obtained:
[1] = molecular target: Sigma non-opioid intracellular receptor 1 (Homo sapiens, UniProt Q99720); test: Displacement of (+)-[3H]-pentazocine from recombinant human sigma 1 receptor expressed in baculovirus infected Sf9 insect cell membranes after 90 mins by scintillation counting method
Outline: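 Human σ1 cloned in pFastBac, baculovirus-expressed in Sf9 cells (infected at 4 x 10⁶ cells/mL, 27 °C, harvested 48 h); washed membranes, 2.5 µg protein per reaction in 50 mM Tris pH 8.0 with 10 nM [³H](+)-pentazocine and 8 competitor concentrations 10 pM–100 µM; 90 min at 37 °C; filtration on PEI-soaked glass fiber filters; scintillation counting; two or three independent experiments in triplicate.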

[2] = molecular target: T1, Sigma intracellular receptor 2 (Rattus norvegicus, UniProt Q5U3Y7); test: Displacement of (+)-[3H]-ditolylguanidine from recombinant rat sigma 2 receptor expressed in rat PC12 cell membranes after 90 mins in presence of sigma 1 receptor blocker (+)-SKF-10047 by scintillation counting method
T1 sequence (Q5U3Y7 whole entry): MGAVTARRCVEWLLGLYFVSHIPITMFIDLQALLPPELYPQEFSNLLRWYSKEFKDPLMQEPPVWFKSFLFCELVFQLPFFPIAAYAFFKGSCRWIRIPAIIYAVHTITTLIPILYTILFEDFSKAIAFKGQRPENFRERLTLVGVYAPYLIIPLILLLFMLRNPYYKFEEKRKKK
Outline: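 PC-12 cell membranes (12-30 µg protein per reaction) in 50 mM Tris pH 8.0 with 30 nM [³H]DTG plus 1.8 µM (+)-SKF-10,047 to block σ1 sites; competitor at graded concentrations; 90 min at 37 °C; filtration through 0.3% PEI-soaked glass fiber filters; scintillation counting; two or three independent experiments in triplicate.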

[3] = Selectivity ratio of Ki for recombinant rat sigma 2 receptor to Ki for recombinant human sigma 1 receptor

Sigma non-opioid intracellular receptor 1, sequence (Q99720 whole entry): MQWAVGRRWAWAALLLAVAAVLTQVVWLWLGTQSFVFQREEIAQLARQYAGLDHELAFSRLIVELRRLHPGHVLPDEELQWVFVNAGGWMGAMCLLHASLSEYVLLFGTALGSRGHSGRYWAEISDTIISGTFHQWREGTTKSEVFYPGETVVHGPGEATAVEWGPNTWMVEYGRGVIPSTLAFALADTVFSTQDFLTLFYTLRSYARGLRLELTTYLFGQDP

| Compound | Ki [1] [nM] | Ki [2] [nM] | Ratio Ki [3] |
| --- | --- | --- | --- |
| C[C@@H]1CN(CCCc2ccc(C(C)(C)C)cc2)C[C@@H](C)O1 (relative stereo) | 2.3 | 66.1 | 29 |
| CC(C)(C)c1ccc(CCCN2CCCCC2)cc1 | 1.5 | 31.5 | 21 |
| CC1CCN(CCCc2ccc(C(C)(C)C)cc2)CC1 | 5.4 | 13.8 | 3 |
| CC(Cc1ccc(C(C)(C)C)cc1)CN1C[C@@H](C)O[C@@H](C)C1 (some centres undefined) [FENPROPIMORPH] | – | 854 | – |
| CC1CN(CCCc2ccc(C(C)(C)C)cc2)CC(C)O1 (mixture of isomers) | 8.4 | 77.9 | 9 |
| c1ccc(CCCN2CCOCC2)cc1 | 706 | 2020 | 3 |
| CC(C)(C)c1ccc(CCCN2CCOCC2)cc1 | 2.6 | 930 | 360 |
